Assay results from different studies.
Each line is one published result; the experiments were not run side by side.
Target: Serine/threonine-protein kinase/endoribonuclease IRE1 (ERN1, Homo sapiens, UniProt O75460)

| SMILES | test | conditions | remaining binding [%] |
| --- | --- | --- | --- |
| FC(F)(F)Oc1cccc(-c2cnc3ccc(-c4ccncc4)nn23)c1 | cell-free assay, competition with immobilised ligand | 5 µM | 79 |
| O=C(NCCCN1CCOCC1)c1ccc(Nc2nccc(-c3cc4ccccc4s3)n2)cc1 | binding, competition with immobilised ligand | 1 µM | 52 |
| COc1cnc(Nc2cccc(S(N)(=O)=O)c2)nc1N1CCN(c2ccccc2)C(=O)C1 | binding, competition with immobilised ligand | 1 µM | 78 |
| CCCOc1ccc([C@H]2[C@H](C(=O)O)[C@@H](c3ccc4c(c3)OCO4)CN2CC(=O)Nc2c(CC)cccc2CC)cc1 | cell-free assay, competition with immobilised ligand | 1 µM | 86 |
| N[C@H]1CCN(c2nccc(-c3cnn4ncccc34)n2)C1 | binding | 1 µM | 98 |
| CNCc1ccccc1-c1csc([C@@H](C)Nc2nc(C)nc3cc(OC)c(OC)cc23)c1 | cell-free assay, competition with immobilised ligand | 1 µM | 100 |
| CN(CCCC(F)(F)F)c1nccc(-c2cnn3ncccc23)n1 | binding | 1 µM | 97 |
| O=C(O)[C@@H]1[C@@H](Cn2nnc3ccccc3c2=O)CC[C@H]1C(=O)c1ccc(OCCC2CCOCC2)cc1 | cell-free assay, competition with immobilised ligand | 1 µM | 88 |
| CNC(=O)[C@@H]1CC[C@@H](n2c(-c3ccc4cnccc4c3)nc3ccc(C(=O)NCc4cccc(C(N)=O)c4)cc32)C1 | binding, competition with immobilised ligand | 1 µM | 97 |
| CCC(=O)N[C@H]1CC[C@@H](C(=O)N(C)c2ccc(-c3nc4ccccc4o3)cc2)C1 | cell-free assay, competition with immobilised ligand | 1 µM | 91 |
| O=C(c1ccc(Nc2ncc(Cl)c(-c3ccc(Cl)s3)n2)cc1)N1CCC(N2CCCC2)CC1 | binding, competition with immobilised ligand | 1 µM | 35 |
| c1cncc(-c2cccc(Nc3nccc(NC4CCCCC4)n3)c2)c1 | binding, competition with immobilised ligand | 10 µM | 44 |
| C=CC(=O)N1CCC(C(=O)NCC(=O)N2CCN(c3nc(-c4cnc(N)nc4C(F)F)nc(N4CCOCC4)n3)CC2)CC1 | binding, competition with immobilised ligand | 1 µM | 100 |
| Cc1cnn2ncc(-c3ccnc(N(C)C)n3)c2c1 | binding | 1 µM | 100 |
| O=C(c1ccc(Nc2nccc(-c3cc4ccccc4s3)n2)cc1)N1CCC(N2CCCC2)CC1 | binding, competition with immobilised ligand | 1 µM | 41 |
| c1cnn2ncc(-c3ccnc(N4CCC45COC5)n3)c2c1 | binding | 1 µM | 69 |
| CCCCN(CCCC)C(=O)CN1C[C@@H](c2cc(OC)c3c(c2)OCO3)[C@H](C(=O)O)[C@H]1CC(C)(C)CCC | cell-free assay, competition with immobilised ligand | 1 µM | 100 |
| CN(c1nccc(-c2cnn3ncccc23)n1)C1CC1 | binding | 1 µM | 100 |
| COc1cccc(CNC(=O)c2nc3scc(COCc4ccc(C(=O)O)cc4)c3c(=O)[nH]2)c1 | cell-free assay, competition with immobilised ligand | 1 µM | 89.7 |
| C[C@@H]1CCN(c2nccc(-c3cnn4ncccc34)n2)C1 | binding | 1 µM | 100 |
| O=C(NCC1CCOCC1)c1n[nH]cc1NC(=O)c1c(F)cccc1F | binding, competition with immobilised ligand | 1 µM | 65 |
